Measured values reported in ChEMBL document CHEMBL2163200, “Synthesis, biological evaluation, and structure-activity relationships of novel substituted N-phenyl ureidobenzenesulfonate derivatives blocking cell cycle progression in S-phase and inducing DNA double-strand breaks” (J Med Chem, 2012).
Activity calls are given as the source filed them. The calls are words filed in the database; no cut-off is given here.

Experiments:
[1] = system: Jurkat; assay: Cell cycle arrest in human Jurkat E6-1 cells assessed as accumulation at G2/M phase at 200 uM after 24 hrs by FACS flow cytometry; format: functional
Outline: (§1)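 Jurkat E6 cells grown in RPMI 1640 with 10% FBS at 37 °C, 5% CO2. Compounds were serially diluted in medium starting 50% above the M21 IC50. 4.0 × 10^5 cells were exposed for 24 h, then washed and spiked with chicken red blood cells as internal standard. Cells were fixed in ice-cold ethanol, stained with 1 μg/mL DAPI on ice for 1 h, and phase distribution was read by flow cytometry. The control was 0.5% DMSO.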

[2] = system: HT-29; assay: Cytotoxicity against human HT-29 cells after 48 hrs by SRB assay; format: functional, cell-based; details: HT-29, 48 h
Outline: (§2)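 NCI sulforhodamine B protocol. Cells were grown in high-glucose DMEM with 5% FBS and seeded per well at 4 × 10^3 (HT-29), 3.5 × 10^3 (M21) or 3 × 10^3 (MCF-7), then allowed 24 h to attach. Serial dilutions from 200 μM to 780 nM final were applied in DMSO <0.5% for 48 h. Cells were fixed with cold TCA (10% final) and stained with SRB, with absorbance read at 530–568 nm. Growth inhibition was computed against day-0 plates, giving the 50% inhibitory concentration. At least two experiments in triplicate, CV <10%.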

[3] = system: MCF7; assay: Cytotoxicity against human MCF7 cells after 48 hrs by SRB assay; format: functional, cell-based; details: MCF7, 48 h; outline: as §2
[4] = system: Jurkat; assay: Cell cycle arrest in human Jurkat E6-1 cells assessed as accumulation at S phase at 200 uM after 24 hrs by FACS flow cytometry; format: functional; outline: as §1
[5] = system: Jurkat; assay: Cell cycle arrest in human Jurkat E6-1 cells assessed as accumulation at G0/G1 phase at 200 uM after 24 hrs by FACS flow cytometry; format: functional
Outline: (§3)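 Jurkat E6 cells cultured in RPMI 1640 with 10% FBS at 37 °C, 5% CO2. Compounds serially diluted in medium, starting 50% above the M21 IC50. 4.0 × 10^5 cells were exposed for 24 h. Cells were washed with PBS, chicken red blood cells added as internal standard, and fixed in ice-cold EtOH. After 1 h on ice in PBS with 1 μg/mL DAPI, phase distribution was read by flow cytometry. DMSO-treated cells served as control.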

[6] = system: M21; assay: Cytotoxicity against human M21 cells after 48 hrs by SRB assay; format: functional, cell-based; details: M21, 48 h; outline: as §2
[7] = Toxicity in fertilized chicken embryo assessed as mortality rate at 30 ug per egg, iv administered on day 11 measured on day 17 by CAM assay; format: organism-based, Gallus gallus; details: in vivo, read-out: Activity
Outline: (§4)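 Fertilized chicken eggs grafted on the CAM with HT-1080 cells (3.5 × 105/egg) received a 100 μL intravenous injection under the CAM on day 11. The drug was diluted in Cremophor EL/99% ethanol/PBS (1/1/14 v/v). Groups held 10–12 eggs and were incubated until day 17, when dead embryos and signs of toxicity were counted per group.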

[8] = system: Jurkat; assay: Cell cycle arrest in human Jurkat E6-1 cells assessed as accumulation at G2/M phase at 2.2 uM after 24 hrs by FACS flow cytometry; format: functional; outline: as §1
[9] = system: Jurkat; assay: Cell cycle arrest in human Jurkat E6-1 cells assessed as accumulation at G0/G1 phase at 2.2 uM after 24 hrs by FACS flow cytometry; format: functional; outline: as §3
[10] = system: M21; assay: Induction of DNA damage response in human M21 cells assessed as phosphorylation of H2AX into gammaH2AX at IC50 after 24 hrs by DAPI staining-based immunofluorescence assay; format: functional, cell-based
Outline: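 M21 cells (1 × 10^5) on fibronectin-coated coverslips, grown 24 h, then exposed to agent for 24 h at 37 °C; 0.5% DMSO control. Fixed with 3.7% formaldehyde and permeabilized with 0.1% saponin/3% BSA. Probed with mouse anti-H2AX pS139 antibody for 2 h at room temperature. Nuclei counterstained with DAPI; nuclear γH2AX foci viewed by epifluorescence microscopy.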

[11] = system: HT-1080; assay: Antitumor activity against human HT1080 cells xenografted in chicken chorioallantoic membrane assessed as inhibition of tumor growth at 30 ug per egg, iv administered on day 11 measured on day 17 by CAM assay; format: functional
Outline: (§5)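 HT-1080 fibrosarcoma cells (3.5 × 105/egg) were applied onto freshly exposed CAM of fertilized chicken eggs. On day 11, drug from a DMSO stock was diluted in Cremophor EL/99% ethanol/PBS (1/1/14 v/v) and 100 μL was injected into a vein under the CAM. Groups of 10–12 eggs were kept to day 17, embryos were euthanized at 4 °C for ≥4 h, and tumor wet weight was recorded.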

[12] = system: Jurkat; assay: Cell cycle arrest in human Jurkat E6-1 cells assessed as accumulation at S phase at 2.2 uM after 24 hrs by FACS flow cytometry; format: functional; outline: as §1
[13] = system: Jurkat; assay: Cell cycle arrest in human Jurkat E6-1 cells assessed as accumulation at G2/M phase at 3.5 uM after 24 hrs by FACS flow cytometry; format: functional; outline: as §1
[14] = system: Jurkat; assay: Cell cycle arrest in human Jurkat E6-1 cells assessed as accumulation at S phase at 3.5 uM after 24 hrs by FACS flow cytometry; format: functional
Outline: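 Jurkat E6 T-lymphoblasts in RPMI 1640 with 10% FBS, 37 °C, 5% CO2. […] Chicken red blood cells were added as internal standard. Cells were fixed in ice-cold EtOH and stained with 1 μg/mL DAPI on ice for 1 h before flow cytometry of phase distribution. Vehicle control was 0.5% DMSO.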

[15] = system: Jurkat; assay: Cell cycle arrest in human Jurkat E6-1 cells assessed as accumulation at G0/G1 phase at 3.5 uM after 24 hrs by FACS flow cytometry; format: functional; outline: as §3
[16] = system: Jurkat; assay: Cell cycle arrest in human Jurkat E6-1 cells assessed as accumulation at S phase at 176 uM after 24 hrs by FACS flow cytometry; format: functional; outline: as §1
[17] = system: Jurkat; assay: Cell cycle arrest in human Jurkat E6-1 cells assessed as accumulation at G0/G1 phase at 176 uM after 24 hrs by FACS flow cytometry; format: functional; outline: as §3
[18] = system: Jurkat; assay: Cell cycle arrest in human Jurkat E6-1 cells assessed as accumulation at G2/M phase at 176 uM after 24 hrs by FACS flow cytometry; format: functional; outline: as §1
[19] = system: Jurkat; assay: Cell cycle arrest in human Jurkat E6-1 cells assessed as accumulation at G2/M phase at 23 uM after 24 hrs by FACS flow cytometry; format: functional; outline: as §1
[20] = system: Jurkat; assay: Cell cycle arrest in human Jurkat E6-1 cells assessed as accumulation at S phase at 23 uM after 24 hrs by FACS flow cytometry; format: functional; outline: as §1
[21] = system: Jurkat; assay: Cell cycle arrest in human Jurkat E6-1 cells assessed as accumulation at G0/G1 phase at 23 uM after 24 hrs by FACS flow cytometry; format: functional; outline: as §3
[22] = Toxicity in fertilized chicken embryo assessed as mortality rate at 1 ug per egg, iv administered on day 11 measured on day 17 by CAM assay; format: organism-based, Gallus gallus; details: in vivo, read-out: Activity; outline: as §4
[23] = system: HT-1080; assay: Antitumor activity against human HT1080 cells xenografted in chicken chorioallantoic membrane assessed as inhibition of tumor growth at 1 ug per egg, iv administered on day 11 measured on day 17 by CAM assay; format: functional; outline: as §5

In the case of CCc1ccccc1NS(=O)(=O)c1ccc(NC(=O)NCCCCl)cc1, the Activity [1] is reported as 16%, the IC50 [2] is reported as greater than 200 µM and the IC50 [3] is reported as greater than 200 µM. The Activity [4] was 39%, the Activity [5] was 45% and the IC50 [6] was greater than 200 µM.
CCNC(=O)Nc1ccc(S(=O)(=O)Oc2ccccc2CC)cc1 showed an IC50 [2] of 12 µM, an IC50 [3] of 3.4 µM and a mortality at 6 days [7] of 9%. The Activity [8] was 14%, the Activity [9] was 11% and the IC50 [6] was 2.5 µM. The Activity [10] was “Active”, the TGI [11] was 45% and the Activity [12] was 75%.
In the case of CCNC(=O)Nc1ccc(S(=O)(=O)Oc2ccc(O)cc2)cc1, the IC50 [2] is reported as 12 µM, the IC50 [3] is reported as 8 µM and the Activity [13] is reported as 16%. It also gave an IC50 [6] of 4.3 µM, an Activity [14] of 63% and an Activity [15] of 21%.
For CCc1ccccc1OS(=O)(=O)c1cccc(NC(=O)NCCCl)c1, the IC50 [2] was 4.3 µM, the IC50 [3] was 5.3 µM and the IC50 [6] was 4.8 µM.
In the case of Cc1ccccc1NS(=O)(=O)c1ccc(NC(=O)NCCCCl)cc1, the Activity [1] is reported as 15%, the IC50 [2] is reported as 64 µM and the IC50 [3] is reported as greater than 200 µM. For the same molecule, the Activity [4] was 38%, the Activity [5] was 47% and the IC50 [6] was greater than 200 µM.
For CCNC(=O)Nc1ccc(S(=O)(=O)Nc2ccccc2C)cc1, the IC50 [2] was greater than 200 µM, the IC50 [3] was greater than 200 µM and the IC50 [6] was greater than 200 µM. For the same molecule, the Activity [16] was 55%, the Activity [17] was 31% and the Activity [18] was 14%.
In the case of CCc1ccccc1NS(=O)(=O)c1cccc(NC(=O)NCCCCl)c1, the Activity [1] is reported as 15%, the IC50 [2] is reported as 96 µM and the IC50 [3] is reported as 43 µM. The Activity [4] was 35%, the Activity [5] was 50% and the IC50 [6] was greater than 200 µM.
For CN(C)c1ccc(OS(=O)(=O)c2ccc(NC(=O)NCCCl)cc2)cc1, the IC50 [2] was 39 µM, the IC50 [3] was 58 µM and the IC50 [6] was 43 µM. It also gave an Activity [19] of 9%, an Activity [20] of 40% and an Activity [21] of 51%.
Molecule COc1ccc(/C=C\c2cc(OC)c(OC)c(OC)c2)cc1O [COMBRETASTATIN A4] has a mortality at 6 days [22] of 21% and a TGI [23] of 49%.
With CCCc1ccccc1OS(=O)(=O)c1cccc(NC(=O)NCC)c1 the IC50 [6] was 25 µM, the Activity [19] was 10% and the Activity [20] was 44%. For the same molecule, the Activity [21] was 46%.
